Laboratory results reported in PMC9305876 (International Journal of Cosmetic Science, 2022).

Experiments:
[1] = molecular target: T1, recombinant human tyrosinase (Homo sapiens, UniProt P14679); test: biochemical
T1 sequence (P14679 19-476 limits assumed): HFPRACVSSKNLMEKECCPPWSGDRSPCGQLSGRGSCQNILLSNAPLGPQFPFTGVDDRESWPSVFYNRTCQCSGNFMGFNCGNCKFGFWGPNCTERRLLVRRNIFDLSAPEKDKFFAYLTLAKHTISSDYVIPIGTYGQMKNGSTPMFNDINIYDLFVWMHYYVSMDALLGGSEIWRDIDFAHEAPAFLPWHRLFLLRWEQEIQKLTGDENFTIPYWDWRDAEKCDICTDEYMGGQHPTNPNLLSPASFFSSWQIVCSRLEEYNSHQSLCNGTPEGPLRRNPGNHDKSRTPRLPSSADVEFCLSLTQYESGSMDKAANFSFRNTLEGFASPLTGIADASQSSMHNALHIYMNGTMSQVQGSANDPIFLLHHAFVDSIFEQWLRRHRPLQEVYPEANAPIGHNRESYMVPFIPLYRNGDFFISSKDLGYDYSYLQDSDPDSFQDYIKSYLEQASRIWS

[2] = tested on: primary human epidermal melanocytes; test: Melanin content assay in melanocyte cultures; type: cell-based; conditions: for inhibition of melanin production in melanocytes: 72 h of treatment, at similar doses, mean ± SD; for reduction in melanin synthesis: 72 h
primary melanocytes = test: Cell viability; type: cell-based, human
Outline: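 Neonatal foreskin primary human epidermal melanocytes at passages 4–6 were grown in Medium 254‑CF with melanocyte growth supplement at 37°C and 5% CO2. They were exposed to test compound for 72 h, starting 24 h after plating, alongside 0.1% (v/v) DMSO or medium vehicle controls. Cells were washed in Ca/Mg‑free PBS and loaded with 1 µM Calcein‑AM for 30 min at 37°C, protected from light. Fluorescence was read at ex 490/em 520 nm, with cell‑free blank wells.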

SMILES | IC50 [1] [µM] | inhibition of melanin production in melanocytes [2] [%] | reduction in melanin synthesis ([2]; 4‐HR alone (comparator to 1 µM in combination)) [%] | maximum non‐cytotoxic dose for primary melanocytes (primary melanocytes) [µM] | reduction in melanin synthesis ([2]; niacinamide alone (comparator to 10 mM in combination)) [%]
Oc1ccc(O)cc1 [Hydroquinone, hydroquinone] | > 1000 |  |  |  | 
CCCCc1ccc(O)cc1O [4‐BR, 4‐butylresorcinol] | 13 | 28.6 ± 3 |  |  | 
CCCCCCc1ccc(O)cc1O [4‐HR, 4‐hexylresorcinol] | 16 | 35 ± 1.9 | 7.3 ± 3 | 10 | 
NC(=O)c1cccnc1 [niacinamide] |  |  |  | 10000 | 7.2 ± 4.3
